In ChEMBL document CHEMBL1641385, “Mammea E/BB, an isoprenylated dihydroxycoumarin protonophore that potently uncouples mitochondrial electron transport, disrupts hypoxic signaling in tumor cells” (J Nat Prod, 2010):
Activity calls are given as the source filed them. The calls are words filed in the database; no cut-off is given here.

Columns and labels:
[1] = target: T1, Hypoxia inducible factors; HIF-1-alpha, HIF-2-alpha (Homo sapiens, UniProt Q16665+Q99814); experiment: Inhibition of hypoxia-induced HIF1 activation in human T47D cells by HRE3-TK-luciferase reporter gene assay; assay type: cell-based
[2] = target: T1, Hypoxia inducible factors; HIF-1-alpha, HIF-2-alpha; experiment: Inhibition of 1, 10-phenanthroline-induced HIF1 activation in human T47D cells by HRE3-TK-luciferase reporter gene assay; assay type: cell-based
T47D [3] = experiment: Cytotoxicity against human T47D cells; assay type: cell-based
[4] = target: T1, Hypoxia inducible factors; HIF-1-alpha, HIF-2-alpha; experiment: Inhibition of hypoxia-induced HIF1 activation in human PC3 cells by HRE3-TK-luciferase reporter gene assay; assay type: cell-based; settings: pc-3
Outline: (§1)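 HIF-1 activity measured with the pHRE3-TK-Luc luciferase reporter in PC-3 cells. Cycloheximide 100 µM served as the positive control. Run in triplicate, representative of two independent experiments. IC50 reported with 95% CI.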

[5] = target: T1, Hypoxia inducible factors; HIF-1-alpha, HIF-2-alpha; experiment: Inhibition of 1, 10-phenanthroline-induced HIF1 activation in human PC3 cells by HRE3-TK-luciferase reporter gene assay; assay type: cell-based; settings: pc-3; outline: as §1
[6] = target: T1, Hypoxia inducible factors; HIF-1-alpha, HIF-2-alpha; experiment: Inhibition of HIF1-mediated secreted VEGF expression in hypoxia-stimulated human T47D cells by […]; assay type: cell-based
Outline: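 T47D cells treated with compound (1, 3, 10 µM) under hypoxia (1% O2, 16 h). Secreted VEGF in conditioned medium quantified by ELISA and normalized to cellular protein (micro BCA). n = 3 from one experiment, representative of two. One-way ANOVA with Bonferroni post hoc.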

[7] = target: T1, Hypoxia inducible factors; HIF-1-alpha, HIF-2-alpha; experiment: Inhibition of HIF1-mediated proliferation of hypoxia-stimulated human SK-BR-3 cells after 48 hrs by SRB assay; assay type: cell-based
Outline: (§2)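 Exponentially growing cells were seeded at 30,000/well and held overnight at 37 °C in DMEM/F12 with 10% FBS and pen/strep. Compound (0.31–20 µM) was added in serum-free medium for 48 h. Viability was read by sulforhodamine B. % Inhibition = [1 − (ODtreated/ODcontrol)] × 100, from triplicate wells.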

[8] = target: T1, Hypoxia inducible factors; HIF-1-alpha, HIF-2-alpha; experiment: Inhibition of HIF1-mediated proliferation of hypoxia-stimulated human MDA-MB-231 cells after 48 hrs by SRB assay; assay type: cell-based; outline: as §2
[9] = target: T1, Hypoxia inducible factors; HIF-1-alpha, HIF-2-alpha; experiment: Inhibition of HIF1-mediated proliferation of hypoxia-stimulated human PC3 cells after 48 hrs by SRB assay; assay type: cell-based; settings: PC-3; outline: as §2
[10] = target: T1, Hypoxia inducible factors; HIF-1-alpha, HIF-2-alpha; experiment: Inhibition of HIF1-mediated proliferation of hypoxia-stimulated human T47D cells at 20 uM after 48 hrs by SRB assay; assay type: cell-based; outline: as §2
[11] = target: T1, Hypoxia inducible factors; HIF-1-alpha, HIF-2-alpha; experiment: Inhibition of HIF1-mediated proliferation of hypoxia-stimulated human SK-BR-3 cells at 20 uM after 48 hrs by SRB assay; assay type: cell-based; outline: as §2
[12] = target: T1, Hypoxia inducible factors; HIF-1-alpha, HIF-2-alpha; experiment: Inhibition of HIF1-mediated proliferation of hypoxia-stimulated human MDA-MB-231 cells at 20 uM after 48 hrs by SRB assay; assay type: cell-based; outline: as §2
[13] = target: T1, Hypoxia inducible factors; HIF-1-alpha, HIF-2-alpha; experiment: Inhibition of HIF1-mediated proliferation of hypoxia-stimulated human PC3 cells at 20 uM after 48 hrs by SRB assay; assay type: cell-based; settings: PC-3; outline: as §2
[14] = target: T1, Hypoxia inducible factors; HIF-1-alpha, HIF-2-alpha; experiment: Inhibition of HIF1-mediated proliferation of hypoxia-stimulated human T47D cells at 0.31 to 20 uM after 48 hrs by SRB assay; assay type: cell-based; outline: as §2
[15] = target: T1, Hypoxia inducible factors; HIF-1-alpha, HIF-2-alpha; experiment: Inhibition of HIF1-mediated proliferation of hypoxia-stimulated human SK-BR-3 cells at 0.31 to 20 uM after 48 hrs by SRB assay; assay type: cell-based; outline: as §2
[16] = target: T1, Hypoxia inducible factors; HIF-1-alpha, HIF-2-alpha; experiment: Inhibition of HIF1-mediated proliferation of hypoxia-stimulated human MDA-MB-231 cells at 0.31 to 20 uM after 48 hrs by SRB assay; assay type: cell-based; outline: as §2
[17] = target: T1, Hypoxia inducible factors; HIF-1-alpha, HIF-2-alpha; experiment: Inhibition of HIF1-mediated proliferation of hypoxia-stimulated human PC3 cells at 0.31 to 20 uM after 48 hrs by SRB assay; assay type: cell-based; settings: PC-3; outline: as §2
[18] = target: T1, Hypoxia inducible factors; HIF-1-alpha, HIF-2-alpha; experiment: Inhibition of HIF1-mediated proliferation of hypoxia-stimulated human SK-BR-3 cells up to 20 uM after 16 hrs by SRB assay; assay type: cell-based
Outline: (§3)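 Short-term viability: cells exposed to compound at up to 20 µM for 16 h under hypoxia (1% O2), then read by sulforhodamine B and expressed as % inhibition of untreated control.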

[19] = target: T1, Hypoxia inducible factors; HIF-1-alpha, HIF-2-alpha; experiment: Inhibition of HIF1-mediated proliferation of hypoxia-stimulated human T47D cells up to 20 uM after 16 hrs by SRB assay; assay type: cell-based; outline: as §3
[20] = target: T1, Hypoxia inducible factors; HIF-1-alpha, HIF-2-alpha; experiment: Inhibition of HIF1-mediated proliferation of hypoxia-stimulated human MDA-MB-231 cells up to 20 uM after 16 hrs by SRB assay; assay type: cell-based; outline: as §3
[21] = target: T1, Hypoxia inducible factors; HIF-1-alpha, HIF-2-alpha; experiment: Inhibition of HIF1-mediated proliferation of hypoxia-stimulated human PC3 cells up to 20 uM after 16 hrs by SRB assay; assay type: cell-based; settings: PC-3; outline: as §3
MDA-MB-231 [22] = experiment: Inhibition of human MDA-MB-231 cell migration at 5 to 20 uM after 22 hrs under normoxic condition; assay type: functional, cell-based
Outline: (§4)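 Confluent MDA-MB-231 monolayers were scratched with pipet tips. Compound (5 or 20 µM) was added for 22 h under normoxia (95% air:5% CO2) or hypoxia (1% O2:94% N2:5% CO2). Cells were then fixed, stained and imaged. Parallel viability was checked by sulforhodamine B, as % of untreated control under matching oxygen conditions.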

MDA-MB-231 [23] = experiment: Inhibition of human MDA-MB-231 cell migration at 5 to 20 uM after 22 hrs under hypoxic condition; assay type: functional, cell-based; outline: as §4
[24] = target: T1, Hypoxia inducible factors; HIF-1-alpha, HIF-2-alpha; experiment: Inhibition of HIF1-mediated migration of human MDA-MB-231 cells at 20 uM by wound healing assay; assay type: cell-based; outline: as §4
T47D [25] = experiment: Effect on cellular respiration in human T47D cells assessed as increase in oxygen consumption at 1 uM; assay type: functional
Outline: (§5)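 Oxygen consumption of intact T47D cells monitored with a Clark-type electrode. Rate with compound expressed as % control (compound rate/control rate). n = 3; FCCP run as positive control.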

T47D [26] = experiment: Effect on cellular respiration in human T47D cells assessed as decrease in oxygen consumption at 10 uM; assay type: functional; outline: as §5
T47D [27] = experiment: Induction of state 4 respiration of human T47D cells; assay type: functional, cell-based
Outline: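 T47D respiration measured by Clark-type electrode. Oligomycin (1 µM final) added to establish state 4 respiration, then compound added at specified concentrations to test resumption of oxygen consumption; FCCP used as positive control.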

T47D [28] = experiment: Effect on cellular respiration in human T47D cells assessed as increase in oxygen consumption at 1 uM in presence of mitochondrial uncoupler FCCP; assay type: functional, cell-based
T47D [29] = experiment: Effect on cellular respiration in human T47D cells assessed as decrease in oxygen consumption at 10 uM n presence of mitochondrial uncoupler FCCP; assay type: functional, cell-based
T47D [30] = experiment: Decrease in mitochondrial membrane potential in human T47D cells 1 to 10 uM after 15 mins by TMRM assay; assay type: functional, cell-based
Outline: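 T47D cells seeded at 100,000/well on chambered coverglass overnight, then switched to TES buffer (20 mM, pH 7.3) with salts, 5 mM glucose, 0.3% BSA and 2 nM TMRM. Loaded 1 h 15 min at 37 °C, then compound added for 15 min. Live-cell epifluorescence imaging; FCCP as reference.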

[31] = target: T1, Hypoxia inducible factors; HIF-1-alpha, HIF-2-alpha; settings: T47D, at 1 to 10 µM

SMILES: CCC(C)C(=O)c1c(O)c(CC=C(C)C)c(O)c2c(C(CC)OC(C)=O)cc(=O)oc12 (centres undefined)
- IC50 [1]: 960 nM
- IC50 [2]: 890 nM
- IC50 (T47D [3]): > 20000 nM
- IC50 [4]: 2000 nM
- IC50 [5]: 6500 nM
- inhibition [6]: Dose-dependent effect
- inhibition [7]: Dose-dependent effect
- inhibition [8]: Dose-dependent effect
- inhibition [9]: Dose-dependent effect
- inhibition [10]: 54%
- inhibition [11]: 53%
- inhibition [12]: 52%
- inhibition [13]: 40%
- inhibition [14]: 50%
- inhibition [15]: 50%
- inhibition [16]: 50%
- inhibition [17]: 40%
- inhibition [18]: < 30%
- inhibition [19]: < 30%
- inhibition [20]: < 30%
- inhibition [21]: < 30%
- Activity (MDA-MB-231 [22]): Active
- Activity (MDA-MB-231 [23]): Active
- inhibition [24]: 25%
- Activity (T47D [25]): 30%
- inhibition at 10 µM (T47D [26]): 50%
- Activity (T47D [27]): Active
- Activity (T47D [28]): Active
- Activity (T47D [29]): Active
- inhibition (T47D [30]): Active
- inhibition [31]: inactive

SMILES: N#CC(C#N)=NNc1ccc(OC(F)(F)F)cc1
- IC50 [1]: 510 nM
- IC50 [2]: 310 nM
- inhibition [31]: Active
